Measurements reported in article PMC9529790 (Nature chemical biology, 2022).
Blank lines part the entries; values can stand above or below the molecule they belong to.

What was measured:
ALDH1B1 = molecular target: T1, ALDH1B1 (Homo sapiens, UniProt P30837); experiment: ALDEFLUOR assay, ALDH1B1 transiently expressed in ALDH1A3-/- A375 cells; format: cell-based; details: flow cytometry
T1 sequence (P30837 18-517): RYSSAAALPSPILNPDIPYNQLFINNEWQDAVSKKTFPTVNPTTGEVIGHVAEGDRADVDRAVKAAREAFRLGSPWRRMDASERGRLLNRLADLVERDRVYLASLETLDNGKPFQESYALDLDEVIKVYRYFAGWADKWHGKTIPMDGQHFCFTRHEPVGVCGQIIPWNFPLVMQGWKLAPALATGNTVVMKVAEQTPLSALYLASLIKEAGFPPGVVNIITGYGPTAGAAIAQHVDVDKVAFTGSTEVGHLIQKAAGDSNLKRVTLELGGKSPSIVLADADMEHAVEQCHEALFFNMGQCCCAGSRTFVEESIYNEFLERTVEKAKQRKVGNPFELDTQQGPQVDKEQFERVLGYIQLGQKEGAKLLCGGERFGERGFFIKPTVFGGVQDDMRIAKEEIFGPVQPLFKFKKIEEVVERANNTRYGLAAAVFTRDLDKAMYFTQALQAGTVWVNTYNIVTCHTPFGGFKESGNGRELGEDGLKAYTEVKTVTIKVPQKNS
Procedure, shortened: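 ALDH1A3-knockout A375 cells were grown 24 h, then transfected with empty pCMV6, pCMV6-GFP (to estimate transfection efficiency) or pCMV6-ALDH1B1. Medium was changed at 24 h and cells grown another 24 h. Trypsinized cells in ALDEFLUOR buffer were exposed to test compound for 15 min at 37 °C with 5% CO2, then to ALDEFLUOR reagent for 30 min. Live single cells (DAPI gating) were analysed by flow cytometry; read-out is % of cells outside the negative-control gate (ALDEFLUOR vs SSC-A).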

[1] = system: ALDH1B1 variants (E124G/N457G and V173I/N457G); experiment: Inhibitor resistance of ALDH1B1 mutants; format: biochemical, human
Procedure, shortened: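 A375 ALDH1A3-knockout cells were transfected (3:1 DNA:FuGENE HD) with wild-type or mutant pCMV6-ALDH1B1 and grown 48 h. Cells in ALDEFLUOR buffer received ALDEFLUOR reagent. Within 10 s, aliquots were moved to tubes holding DMSO, DEAB (1.5 mM stock in EtOH) or test compound (100 µM or 10 µM stocks in DMSO). Tubes were incubated 30 min at 37 °C, cells pelleted, and analysed by flow cytometry.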

SW480 cells = experiment: Thermal proteome profiling; format: binding, human; details: 2 µM, 1 hour; cutoffs ΔTm ≥ 1.5 °C and P < 0.05
wild-type colon PDOs = experiment: Patient-derived organoid viability; format: cell-based, human; details: seven days treatment; compared with tumor PDOs
Procedure, shortened: (§1)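 Organoids (wild-type colon or colorectal tumour) were dissociated with TrypLE plus 10 µM Y-27632. They were plated as 10-µL BME-2 domes at 1,000 cells/µL in WENR medium with 10 µM Y-27632 and 2.5 µM CHIR99021, and grown 3–5 days. Test compound at varying concentrations in WENR was then given for 7 days. Viability was read as resazurin metabolism with 10% Alamar Blue: 4 h for tumour PDOs, 6 h for wild-type PDOs, at 37 °C in the dark.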

[2] = system: colorectal tumor PDO lines; experiment: Patient-derived organoid viability; format: cell-based, human; details: seven days treatment; CTO1-CTO4
Procedure, shortened: as §1

[3] = system: E124G/N457G mutant-expressing cells; format: cell-based, human
Procedure, shortened: (§2)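 SW480 cells were seeded on solidified Matrigel in RPMI-1640 spheroid medium containing 20 ng/mL EGF, 20 ng/mL FGF, heparin, N-2 supplement and penicillin/streptomycin. Seeding was 1,000 cells/well (96-well) or 5,000 cells/well (24-well). Test compound was added in medium and cultures were grown 7 days at 37 °C with 5% CO2. Spheroids were imaged by phase contrast (some stained with crystal violet), and small objects excluded before area analysis.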

[4] = molecular target: T2, endogenous ALDH1B1 in live SW480 cells (Homo sapiens, UniProt P30837); experiment: Cellular thermal shift assay; format: binding; details: 10 µM, 1 hour
T2 sequence (P30837 18-517): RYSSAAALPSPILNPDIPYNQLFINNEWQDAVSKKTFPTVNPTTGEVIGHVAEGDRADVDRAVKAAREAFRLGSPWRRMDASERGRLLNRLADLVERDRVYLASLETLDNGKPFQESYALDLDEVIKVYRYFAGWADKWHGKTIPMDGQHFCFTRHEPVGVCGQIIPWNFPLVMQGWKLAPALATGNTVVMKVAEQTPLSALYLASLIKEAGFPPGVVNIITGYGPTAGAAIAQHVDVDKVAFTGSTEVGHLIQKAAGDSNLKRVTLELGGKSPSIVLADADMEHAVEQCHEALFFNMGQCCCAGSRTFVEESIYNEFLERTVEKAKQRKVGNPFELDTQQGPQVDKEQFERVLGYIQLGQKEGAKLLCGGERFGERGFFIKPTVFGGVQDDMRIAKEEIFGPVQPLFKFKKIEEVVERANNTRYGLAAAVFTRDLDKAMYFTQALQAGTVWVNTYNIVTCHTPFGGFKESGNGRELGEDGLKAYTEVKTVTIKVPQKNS
Procedure, shortened: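 SW480 cells were grown in 15-cm dishes, trypsinized at about 80% confluence, and kept live in the incubator for 1 h. Cells were then pelleted at 480 x g for 5 min, washed with PBS and resuspended in PBS with protease inhibitors. Total protein per lane was checked on stain-free gels alongside immunoblotting of ALDH1B1.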

[5] = system: parental and 5-FU-resistant SW480 cell lines; experiment: Spheroid growth of parental and 5-FU-resistant SW480 lines; format: cell-based, human; details: spheroids
Procedure, shortened: as §2

[6] = molecular target: T3, ALDH1B1 (aldehyde dehydrogenase 1B1), human recombinant, mitochondria-targeting sequence removed (human), P30837; experiment: crystal structure; details: remark: other sources report otherwise
T3 chain: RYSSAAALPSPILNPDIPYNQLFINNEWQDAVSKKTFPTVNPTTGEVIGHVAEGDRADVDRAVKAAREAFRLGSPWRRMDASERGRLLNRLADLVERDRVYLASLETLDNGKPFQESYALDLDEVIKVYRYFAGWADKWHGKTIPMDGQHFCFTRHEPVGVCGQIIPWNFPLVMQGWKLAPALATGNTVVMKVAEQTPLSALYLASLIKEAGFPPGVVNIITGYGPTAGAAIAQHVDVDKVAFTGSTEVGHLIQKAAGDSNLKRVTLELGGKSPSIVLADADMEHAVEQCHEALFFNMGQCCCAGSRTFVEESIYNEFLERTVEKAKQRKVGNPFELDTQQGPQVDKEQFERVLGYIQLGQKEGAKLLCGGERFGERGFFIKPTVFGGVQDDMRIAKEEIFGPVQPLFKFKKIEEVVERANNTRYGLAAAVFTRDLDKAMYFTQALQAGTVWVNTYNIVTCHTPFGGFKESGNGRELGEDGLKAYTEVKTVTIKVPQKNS

cellular ALDH1B1 activity (ALDEFLUOR signal) (ALDH1B1): abrogated
Molecule: CCN(CC)c1ccc(C=O)cc1 [DEAB, N,N-diethylaminobenzaldehyde]

inhibitor sensitivity of ALDH1B1 variants [1]: markedly reduced inhibitor sensitivity
thermal stabilization of ALDH1B1 [4]: stabilizes endogenous ALDH1B1
Molecule: COc1cc(Cl)ccc1C1=CN(c2ccc(-c3ccccc3OC)cc2)C2=NCCCN12.O=CO [IGUANA-1]
inhibitor-dependent change in thermal stability (ΔTm), proteome-wide (SW480 cells): largest inhibitor-dependent increase in thermal stability
sensitivity of wild-type colon PDOs (wild-type colon PDOs): less sensitive
growth of colorectal adenocarcinoma PDOs [2]: inhibit the growth of each line
resistance of mutant-expressing spheroid cultures versus wild-type ALDH1B1 [3]: more resistant

loss of sensitivity of 5-FU-resistant SW480 line versus parental line [5]: approximately 20 fold
Molecule: O=c1[nH]cc(F)c(=O)[nH]1 [5-FU]

stoichiometry N [6]: 4
B1: ALDH1B1 (aldehyde dehydrogenase 1B1), human recombinant, mitochondria-targeting sequence removed, P30837 18-517 (enzyme)
chain: RYSSAAALPSPILNPDIPYNQLFINNEWQDAVSKKTFPTVNPTTGEVIGHVAEGDRADVDRAVKAAREAFRLGSPWRRMDASERGRLLNRLADLVERDRVYLASLETLDNGKPFQESYALDLDEVIKVYRYFAGWADKWHGKTIPMDGQHFCFTRHEPVGVCGQIIPWNFPLVMQGWKLAPALATGNTVVMKVAEQTPLSALYLASLIKEAGFPPGVVNIITGYGPTAGAAIAQHVDVDKVAFTGSTEVGHLIQKAAGDSNLKRVTLELGGKSPSIVLADADMEHAVEQCHEALFFNMGQCCCAGSRTFVEESIYNEFLERTVEKAKQRKVGNPFELDTQQGPQVDKEQFERVLGYIQLGQKEGAKLLCGGERFGERGFFIKPTVFGGVQDDMRIAKEEIFGPVQPLFKFKKIEEVVERANNTRYGLAAAVFTRDLDKAMYFTQALQAGTVWVNTYNIVTCHTPFGGFKESGNGRELGEDGLKAYTEVKTVTIKVPQKNS
